In brackets after ≈: the same amount, converted by molar mass.
Key:
[1] = test system: Staphylococcus aureus; assay: Antibacterial activity against Staphylococcus aureus by broth microdilution method; type: functional
[2] = test system: Escherichia coli; assay: Antibacterial activity against Escherichia coli by broth microdilution method; type: functional
[3] = test system: Rhizopus sp; assay: Antifungal activity against Rhizopus sp. by broth microdilution method
[4] = test system: Candida albicans; assay: Antifungal activity against Candida albicans by broth microdilution method; type: functional
[5] = test system: Aspergillus flavus; assay: Antifungal activity against Aspergillus flavus by broth microdilution method; type: functional
[6] = test system: Klebsiella pneumoniae; assay: Antibacterial activity against Klebsiella pneumoniae by broth microdilution method; type: functional
[7] = test system: Mycobacterium tuberculosis; assay: Antimycobacterial activity against Mycobacterium tuberculosis H37Rv ATCC 27294 by BACTEC radiometric respiratory technique; type: functional
How it was run: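 Compounds prepared as DMSO solutions and tested over 256 to 1 µg/ml, with isoniazid and rifampicin as reference drugs.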

[8] = test system: Rhizopus; assay: Ratio of amphotericin B MIC to drug MIC for Rhizopus sp.; type: functional
[9] = test system: Mycobacterium tuberculosis; assay: Ratio of isoniazid MIC to drug MIC for Mycobacterium tuberculosis H37Rv ATCC 27294; type: functional
[10] = test system: Mycobacterium tuberculosis; assay: Ratio of rifampicin MIC to drug MIC for Mycobacterium tuberculosis H37Rv ATCC 27294; type: functional
[11] = test system: Staphylococcus aureus; assay: Ratio of ciprofloxacin MIC to drug MIC for Staphylococcus aureus; type: functional
[12] = test system: Klebsiella pneumoniae; assay: Ratio of ciprofloxacin MIC to drug MIC for Klebsiella pneumoniae; type: functional

| SMILES | MIC [1] [µg/mL] | MIC [2] [µg/mL] | MIC [3] [µg/mL] | MIC [4] [µg/mL] | MIC [5] [µg/mL] | MIC [6] [µg/mL] | MIC [7] [µg/mL] | Ratio [8] | Ratio [9] | Ratio [10] | Ratio [11] | Ratio [12] |
| --- | --- | --- | --- | --- | --- | --- | --- | --- | --- | --- | --- | --- |
| CCOC(=O)Cc1csc(N/N=C2\CC(c3ccc(Cl)cc3)NC(c3ccc(Cl)cc3)C2C)n1 (stereo not given) | 32 (≈ 61.8 µM) | 64 (≈ 124 µM) | 128 (≈ 247 µM) | > 256 | 64 (≈ 124 µM) | 128 (≈ 247 µM) | > 256 | – | – | – | – | – |
| CCC1/C(=N/N=C2\NC(=O)CS2)CC(c2ccccc2)NC1c1ccccc1 (stereo not given) | 128 (≈ 326 µM) | > 256 | > 256 | 256 (≈ 652 µM) | > 256 | > 256 | > 256 | – | – | – | – | – |
| CCOC(=O)Cc1csc(N/N=C2\CC(c3ccccc3)N(C)C(c3ccccc3)C2C)n1 (stereo not given) | 16 (≈ 34.6 µM) | 128 (≈ 277 µM) | 8 (≈ 17.3 µM) | 256 (≈ 553 µM) | 64 (≈ 138 µM) | 32 (≈ 69.2 µM) | 16 (≈ 34.6 µM) | 1 | 1.56 | 200 | – | – |
| CCOC(=O)Cc1csc(N/N=C2\CC(c3ccc(OC)cc3)NC(c3ccc(OC)cc3)C2C)n1 (stereo not given) | 64 (≈ 126 µM) | 128 (≈ 252 µM) | 256 (≈ 503 µM) | > 256 | > 256 | 256 (≈ 503 µM) | 16 (≈ 31.5 µM) | – | 1.56 | 200 | – | – |
| Cc1ccc(C2C/C(=N\N=C3/NC(=O)CS3)C(C)C(c3ccc(C)cc3)N2)cc1 (stereo not given) | 64 (≈ 157 µM) | 128 (≈ 315 µM) | 256 (≈ 630 µM) | > 256 | 128 (≈ 315 µM) | 256 (≈ 630 µM) | 64 (≈ 157 µM) | – | 0.39 | 50 | – | – |
| CCOC(=O)Cc1csc(N/N=C2\CC(c3ccc(Br)cc3)NC(c3ccc(Br)cc3)C2C)n1 (stereo not given) | 16 (≈ 26.4 µM) | 4 (≈ 6.6 µM) | 256 (≈ 422 µM) | 8 (≈ 13.2 µM) | 32 (≈ 52.8 µM) | 8 (≈ 13.2 µM) | > 256 | – | – | – | – | – |
| CCOC(=O)Cc1csc(N/N=C2\CC(c3ccc(C)cc3)NC(c3ccc(C)cc3)C2C)n1 (stereo not given) | > 256 | 128 (≈ 269 µM) | 128 (≈ 269 µM) | > 256 | > 256 | 256 (≈ 537 µM) | > 256 | – | – | – | – | – |
| CCOC(=O)Cc1csc(N/N=C2\CC(c3ccc(F)cc3)NC(c3ccc(F)cc3)C2C)n1 (stereo not given) | 16 (≈ 33 µM) | 32 (≈ 66 µM) | 16 (≈ 33 µM) | 128 (≈ 264 µM) | 32 (≈ 66 µM) | 64 (≈ 132 µM) | 16 (≈ 33 µM) | – | 1.56 | 200 | – | – |
| CCOC(=O)Cc1csc(N/N=C2\CC(c3ccccc3)NC(c3ccccc3)C2C)n1 (stereo not given) | > 256 | 128 (≈ 285 µM) | > 256 | > 256 | 256 (≈ 571 µM) | > 256 | 64 (≈ 143 µM) | – | 0.39 | 50 | – | – |
| CCOC(=O)Cc1csc(N/N=C2\CC(c3ccccc3)NC(c3ccccc3)C2CC)n1 (stereo not given) | 128 (≈ 277 µM) | > 256 | 256 (≈ 553 µM) | > 256 | > 256 | > 256 | > 256 | – | – | – | – | – |
| CC1/C(=N/N=C2\NC(=O)CS2)CC(c2ccc(F)cc2)NC1c1ccc(F)cc1 (stereo not given) | 4 (≈ 9.65 µM) | 32 (≈ 77.2 µM) | 16 (≈ 38.6 µM) | 16 (≈ 38.6 µM) | 8 (≈ 19.3 µM) | 4 (≈ 9.65 µM) | 128 (≈ 309 µM) | – | 0.19 | 25 | 1 | 2 |
| CC1/C(=N/N=C2\NC(=O)CS2)CC(c2ccccc2)N(C)C1c1ccccc1 (stereo not given) | 16 (≈ 40.8 µM) | 128 (≈ 326 µM) | 8 (≈ 20.4 µM) | 64 (≈ 163 µM) | 64 (≈ 163 µM) | 64 (≈ 163 µM) | 16 (≈ 40.8 µM) | 1 | 1.56 | 200 | – | – |
| COc1ccc(C2C/C(=N\N=C3/NC(=O)CS3)C(C)C(c3ccc(OC)cc3)N2)cc1 (stereo not given) | 32 (≈ 73 µM) | 32 (≈ 73 µM) | 128 (≈ 292 µM) | 64 (≈ 146 µM) | 128 (≈ 292 µM) | 64 (≈ 146 µM) | 32 (≈ 73 µM) | – | 0.78 | 100 | – | – |
| CC1/C(=N/N=C2\NC(=O)CS2)CC(c2ccc(Br)cc2)NC1c1ccc(Br)cc1 (stereo not given) | 8 (≈ 14.9 µM) | 16 (≈ 29.8 µM) | 16 (≈ 29.8 µM) | 64 (≈ 119 µM) | 32 (≈ 59.7 µM) | 8 (≈ 14.9 µM) | 16 (≈ 29.8 µM) | – | 1.56 | 200 | – | – |
| CC1/C(=N/N=C2\NC(=O)CS2)CC(c2ccccc2)NC1c1ccccc1 (stereo not given) | 64 (≈ 169 µM) | 256 (≈ 676 µM) | > 256 | > 256 | 64 (≈ 169 µM) | 64 (≈ 169 µM) | 64 (≈ 169 µM) | – | 0.39 | 50 | – | – |
| CC1/C(=N/N=C2\NC(=O)CS2)CC(c2ccc(Cl)cc2)NC1c1ccc(Cl)cc1 (stereo not given) | 8 (≈ 17.9 µM) | 128 (≈ 286 µM) | 256 (≈ 572 µM) | 128 (≈ 286 µM) | 128 (≈ 286 µM) | 128 (≈ 286 µM) | 16 (≈ 35.8 µM) | – | 1.56 | 200 | – | – |
| C[C@@H]1[C@H](O)[C@@H](C)/C=C/C=C/C=C/C=C/C=C/C=C/C=C/[C@H](O[C@@H]2O[C@H](C)[C@@H](O)[C@H](N)[C@@H]2O)C[C@@H]2O[C@](O)(C[C@@H](O)C[C@@H](O)[C@H](O)CC[C@@H](O)C[C@@H](O)CC(=O)O[C@H]1C)C[C@H](O)[C@H]2C(=O)O [AMPHOTERICIN B] | – | – | 16 (≈ 17.3 µM) | 8 (≈ 8.66 µM) | 8 (≈ 8.66 µM) | – | – | – | – | – | – | – |
| O=C(O)c1cn(C2CC2)c2cc(N3CCNCC3)c(F)cc2c1=O [CIPROFLOXACIN] | 8 (≈ 24.1 µM) | – | – | – | – | 16 (≈ 48.3 µM) | – | – | – | – | – | – |
| NNC(=O)c1ccncc1 [ISONIAZID] | – | – | – | – | – | – | 0.25 (≈ 1.82 µM) | – | – | – | – | – |
| CO[C@H]1/C=C/O[C@@]2(C)Oc3c(C)c(O)c4c(O)c(c(/C=N/N5CCN(C)CC5)c(O)c4c3C2=O)NC(=O)/C(C)=C\C=C\[C@H](C)[C@H](O)[C@@H](C)[C@@H](O)[C@@H](C)[C@H](OC(C)=O)[C@@H]1C [RIFAMPIN] | – | – | – | – | – | – | 32 (≈ 38.9 µM) | – | – | – | – | – |

From ChEMBL document CHEMBL1154090, “Synthesis, spectral and biological evaluation of some new thiazolidinones and thiazoles based on t-3-alkyl-r-2,c-6-diarylpiperidin-4-ones” (2009)
